Test results from ChEMBL document CHEMBL1123876, “Effect of reductive alkylation of lysine in positions 6 and/or 8 on the histamine-releasing activity of luteinizing hormone-releasing hormone antagonists” (1987).
Values after ≈ are worked out from the molar mass of the structure shown. *1 amine or outer side, *2 acyl side, *3 side chain or, on linkers, in order; H or OH if unused. Where a SMILES comes first, the peptide text is derived from it. [ ]: non-standard residue; d: D form. X1 = O=C([C@@H](CCCCNC1CCCC1)N[*:1])[*:2]; X2 = O=C([C@H](CCCCNC1CCCC1)N[*:1])[*:2]; d2Nal = N[C@H](Cc1ccc2ccccc2c1)C(=O)O

Key:
Assay type in all cases: functional
[1] = species on record: Rattus norvegicus; assay: Antiovulatory activity in rat was expressed as percentage of (9) rats blocked at 3 ug/mL
In short: (§1)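 Standard antiovulatory assay in Sprague-Dawley rats; analogue given in a 40% propane-1,2-diol/0.9% saline vehicle.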

[2] = species on record: Rattus norvegicus; assay: In vitro histamine releasing activity in rat peritoneal cells; settings: read-out: ED50 (the source's name)
In short: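 Peritoneal cells from male Sprague-Dawley rats exposed in vitro to each analogue in a standard histamine-release assay. ED50 for histamine release is reported in μg/mL as mean ± standard error.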

[3] = species on record: Rattus norvegicus; assay: Antiovulatory activity in rat was expressed as percentage of (9) rats blocked at 6 ug/mL; in short: as §1
[4] = species on record: Rattus norvegicus; assay: Antiovulatory activity in rat was expressed as percentage of (10) rats blocked at 3 ug/mL; set-up: unit: %; in short: as §1
[5] = species on record: Rattus norvegicus; assay: Antiovulatory activity in rat was expressed as percentage of rats blocked at 1 ug/mL (number of rats); in short: as §1
[6] = species on record: Rattus norvegicus; assay: Antiovulatory activity in rat was expressed as percentage of (8) rats blocked at 3 ug/mL; in short: as §1

| SMILES | EC50 [2] [µg/mL] | Antiovulatory activity [1] | Antiovulatory activity [3] | Antiovulatory activity [4] | Antiovulatory activity [5] | Antiovulatory activity [6] |
| --- | --- | --- | --- | --- | --- | --- |
| CCCC(CCC)NCCCC[C@H](NC(=O)[C@H](Cc1ccccc1)NC(=O)[C@@H](CCCCNC(CCC)CCC)NC(=O)[C@H](Cc1ccc(O)cc1)NC(=O)[C@H](CO)NC(=O)[C@@H](Cc1ccccc1)NC(=O)[C@@H](Cc1ccccc1)NC(=O)[C@@H](Cc1ccc2ccccc2c1)NC(C)=O)C(=O)N1CCC[C@H]1C(=O)N[C@H](C)C(N)=O | 21.9 (≈ 14 µM) |  | 56 | 0 |  |  |
| CCCCC(CCCC)NCCCC[C@H](NC(=O)[C@H](Cc1ccccc1)NC(=O)[C@@H](CCCCNC(CCCC)CCCC)NC(=O)[C@H](Cc1ccc(O)cc1)NC(=O)[C@H](CO)NC(=O)[C@@H](Cc1ccccc1)NC(=O)[C@@H](Cc1ccccc1)NC(=O)[C@@H](Cc1ccc2ccccc2c1)NC(C)=O)C(=O)N1CCC[C@H]1C(=O)N[C@H](C)C(N)=O | > 300 |  | 0 |  |  |  |
| CC(=O)N[C@H](Cc1ccc2ccccc2c1)C(=O)N[C@H](Cc1ccccc1)C(=O)N[C@H](Cc1ccccc1)C(=O)N[C@@H](CO)C(=O)N[C@@H](Cc1ccc(O)cc1)C(=O)N[C@H](CCCCNC1CCCCC1)C(=O)N[C@@H](Cc1ccccc1)C(=O)N[C@@H](CCCCNC1CCCCC1)C(=O)N1CCC[C@H]1C(=O)N[C@H](C)C(N)=O | 5.86 (≈ 3.81 µM) |  |  | 38 |  |  |
| CC(=O)N[C@H](Cc1ccc2ccccc2c1)C(=O)N[C@H](Cc1ccccc1)C(=O)N[C@H](Cc1ccccc1)C(=O)N[C@@H](CO)C(=O)N[C@@H](Cc1ccc(O)cc1)C(=O)N[C@H](CCCCNC1CCCC1)C(=O)N[C@@H](Cc1ccccc1)C(=O)N[C@@H](CCCCNC1CCCC1)C(=O)N1CCC[C@H]1C(=O)N[C@H](C)C(N)=O (Ac-[d2Nal][dF][dF]SY[X1]F[X2]P[dA]-NH2) | 6.1 (≈ 4.04 µM) |  |  | 70 |  |  |

Second part, led by results:

| EC50 [2] [µg/mL] | SMILES | Antiovulatory activity [1] | Antiovulatory activity [3] | Antiovulatory activity [4] | Antiovulatory activity [5] | Antiovulatory activity [6] |
| --- | --- | --- | --- | --- | --- | --- |
| 6.48 (≈ 4.45 µM) | CC(=O)N[C@H](Cc1ccc2ccccc2c1)C(=O)N[C@H](Cc1ccccc1)C(=O)N[C@H](Cc1ccccc1)C(=O)N[C@@H](CO)C(=O)N[C@@H](Cc1ccc(O)cc1)C(=O)N[C@H](CCCCNC(C)C)C(=O)N[C@@H](Cc1ccccc1)C(=O)N[C@@H](CCCCNC(C)C)C(=O)N1CCC[C@H]1C(=O)N[C@H](C)C(N)=O | 89 |  |  |  |  |
| 33 (≈ 21.9 µM) | CC(=O)N[C@H](Cc1ccc2ccccc2c1)C(=O)N[C@H](Cc1ccccc1)C(=O)N[C@H](Cc1ccccc1)C(=O)N[C@@H](CO)C(=O)N[C@@H](Cc1ccc(O)cc1)C(=O)N[C@H](CCCN=C(N)N)C(=O)N[C@@H](Cc1ccccc1)C(=O)N[C@@H](CCCCNCc1ccc(C)cc1)C(=O)N1CCC[C@H]1C(=O)N[C@H](C)C(=O)O |  |  | 10 |  |  |
| 4.73 (≈ 3.08 µM) | CC(=O)N[C@H](Cc1ccc2ccccc2c1)C(=O)N[C@H](Cc1ccccc1)C(=O)N[C@H](Cc1ccccc1)C(=O)N[C@@H](CO)C(=O)N[C@@H](Cc1ccc(O)cc1)C(=O)N[C@H](CCCN=C(N)N)C(=O)N[C@@H](Cc1ccccc1)C(=O)N[C@@H](CCCCNCc1c(C)cc(C)cc1C)C(=O)N1CCC[C@H]1C(=O)N[C@H](C)C(=O)O |  |  | 10 |  |  |
| 4.68 (≈ 3.18 µM) | CC(=O)N[C@H](Cc1ccc2ccccc2c1)C(=O)N[C@H](Cc1ccccc1)C(=O)N[C@H](Cc1ccccc1)C(=O)N[C@@H](CO)C(=O)N[C@@H](Cc1ccc(O)cc1)C(=O)N[C@H](CCCN=C(N)N)C(=O)N[C@@H](Cc1ccccc1)C(=O)N[C@@H](CCCCNCC(C)(C)C)C(=O)N1CCC[C@H]1C(=O)N[C@H](C)C(=O)O | 89 |  |  | 50 |  |
| 4.6 (≈ 3.07 µM) | CCCC(CCC)NCCCC[C@H](NC(=O)[C@H](Cc1ccccc1)NC(=O)[C@@H](CCCN=C(N)N)NC(=O)[C@H](Cc1ccc(O)cc1)NC(=O)[C@H](CO)NC(=O)[C@@H](Cc1ccccc1)NC(=O)[C@@H](Cc1ccccc1)NC(=O)[C@@H](Cc1ccc2ccccc2c1)NC(C)=O)C(=O)N1CCC[C@H]1C(=O)N[C@H](C)C(=O)O |  |  |  |  | 0 |
